# Only some compounds are listed: those with a hit (about 1.7% of all), similar ones and a draw of the others.
# Rce1 inh – yeast Rce1p protease inhibitors, primary screen, biochemical, fluorescence, cell-free homogeneous | yeast membranes, quenched prenylated peptide cleavage fluorescence | CAAX prenyl protease 2 (Saccharomyces cerevisiae (strain ATCC 204508 / S288c)), Q03530 | calls only | actives 0.27% (n = 290,000);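 active = fall in fluorescence gain of 50% or more versus controls, with final raw signal at or below 3038400; inconclusive = same 50% fall but final raw signal above 3038400; inactive = fall in fluorescence gain under 50%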;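 also: plate controls were neutral control wells for no effect and wells lacking membranes for full effect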
# Target sequence (Q03530 whole entry, looked up): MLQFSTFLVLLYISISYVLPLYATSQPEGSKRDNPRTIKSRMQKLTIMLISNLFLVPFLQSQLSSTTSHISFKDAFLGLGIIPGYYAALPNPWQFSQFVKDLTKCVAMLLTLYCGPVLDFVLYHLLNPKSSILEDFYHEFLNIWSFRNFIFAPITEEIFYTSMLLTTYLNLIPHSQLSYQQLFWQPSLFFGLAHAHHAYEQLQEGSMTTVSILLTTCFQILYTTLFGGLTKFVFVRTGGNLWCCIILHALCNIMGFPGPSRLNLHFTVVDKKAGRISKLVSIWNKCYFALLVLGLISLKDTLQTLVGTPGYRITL
# Vif inh – HIV Vif self-association inhibitors, primary screen, imaging, HEK293T, single point. HEK293T cells, Vif self-association by quenched fluorescence, 24 h. inhibition, % at 7.49 µM. actives 0.35% (n = 340,000); in the data active = inhibition above about 50%, passing the limit was not always enough; inconclusive = no clear call, values can overlap the other calls; inactive = below about 31%
# RanGTP-Imp inh – inhibitors of RanGTP-importin-beta interaction, primary screen, biochemical, FRET, CFP-Ran, YFP-importin-beta, homogeneous; actives 1.1% (n = 300,000); inhibition, % (no concentration beside the values); cell-free CFP-Ran/YFP-importin-beta FRET ratio; AID 2216, 2009;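 active = more than half of the replicate wells show a fall in the fluorescence ratio signal beyond about 16%, limit read from the data, passing the limit was not always enough; inconclusive = exactly half of the replicate wells pass the set limit; inactive = fewer than half of replicates pass the limit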;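 also: 0% = DMSO wells and 100% = Ran loaded with GDP instead of GTP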
# Runt-SMMHC FRET – inhibitors of RUNX1 Runt–CBFb-SMMHC binding, primary screen, biochemical, FRET, Cerulean-Runt, Venus-CBFb-SMMHC, uHTS. inhibition, % at 20 µM. AID 1434, 2008. actives 0.74% (n = 220,000). Cerulean-Runt/Venus-CBFb-SMMHC FRET ratio 530/480, 1 h. Runt-related transcription factor 1 (Homo sapiens) + Core-binding factor subunit beta …;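 active = mean inhibition across duplicate retests at 20 µM reaching about 50%, limit read from the data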;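 also: 0% = DMSO wells and 100% = wells with excess untagged CBFb-SMMHC; inhibitors lower the FRET ratio by blocking Runt binding to CBFb-SMMHC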
# Runt-CBFb FRET – inhibitors of RUNX1 Runt–CBFb binding, primary screen, biochemical, FRET, Cerulean-Runt, Venus-CBFb, uHTS; Cerulean-Runt/Venus-CBFb FRET ratio 530/480, 1 h; inhibition, % at 20 µM; actives 0.46% (n = 220,000);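 active = inhibition over about 50% at 20 µM in the single-dose screen, limit read from the data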;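 also: 0% = DMSO wells and 100% = excess unlabeled CBFb competitor control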
#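 Assay system: Cerulean-Runt domain fusion protein, energy donor; Signal: fluorescence energy transfer, 422 nm excitation, 530/480 nm emission; Timing: 1 h compound exposure, room temperature; Control set: unlabeled CBFb; Medium: Tris buffer pH 7.5 with salts and BSA; Compound: single test concentration of 20 µM, 1% DMSO final; Probe or stimulus: Venus-CBFb 100 nM.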
# Numbers without * were called inactive; i = inactive; ? = inconclusive; nt = not tested or not shown; + = active, no number; ! = not confirmed by another sample.
SMILES,Rce1 inh,Vif inh,RanGTP-Imp inh,Runt-SMMHC FRET,Runt-CBFb FRET
CCCOC(=O)c1c(N)n(Cc2cccs2)c2nc3ccccc3nc12,i,-4.5,?,107.5*,40.1
N#CC1=C(N)Oc2cc(O)ccc2C1c1ccc2c(c1)OCO2 (stereo unspecified),i,-1.0,66.6*,90.5*,20.6
OC1(c2ccc(F)cc2)CCNC1 (stereo unspecified),i,82.0*,-0.4,1.3,-3.1
CCOP(=O)(CCP(=O)(OCC)OCC)OCC.C[CH2][Sn]([Cl])([Cl])[CH2]C,nt,1.4,nt,nt,nt
CCCCn1nnnc1C(CCSC)N1CCC(n2c(=O)[nH]c3ccccc32)CC1 (stereo unspecified),nt,-1.7,nt,nt,nt
CC(=O)OC1C(=O)OCC23CCC4(C)OC4C2OC2CC(OC(=O)C=CC=CC(=O)OCCC1C)C3(C)C21CO1 (stereo unspecified),nt,-25.1,nt,nt,nt
COc1cc(C(O)CNC(C)C)cc(F)c1OC (stereo unspecified),i,55.2*,0.6,nt,nt
CN1CCc2nc3ccc(F)cc3c(C(N)=O)c2C1,i,60.2*,-2.5,-3.3,1.2
CC(=O)OCC[N+](C)(C)C,+!,-0.5,5.9,-0.2,1.3
C=C1N2CCC(CC2)C1(O)c1ccc(C)c(C)c1 (stereo unspecified),i,51.2*,1.7,-2.1,0.0
CCOC(=O)c1c(NC(=O)c2c(N)n(CCCOC)c3nc4ccccc4nc23)sc2c1CCCC2,i,-8.2,6.4,100.9*,68.8*
C[C@@H]1C[C@H]2OC(=O)C3(CO3)[C@H]2[C@H](O)[C@]2(C)C(=O)C3OC3[C@@H]12 (stereo partly specified),i,nt,1.1,-1.1,3.6
Cc1cc(C)c(S(=O)(=O)N2Cc3ccccc3-n3nncc3C2)c(C)c1,nt,-1.9,nt,nt,nt
CCCCn1c(N)c(C(=O)OCC2CCCO2)c2nc3ccccc3nc21 (stereo unspecified),i,nt,?,105.7*,41.3
Cc1noc(C)c1COc1ccc(C(=O)NCC2(N(C)C)CCCCC2)cc1,nt,14.4,nt,nt,nt
COc1cc(C(O)CN)ccc1O (stereo unspecified),nt,-5.7,nt,nt,nt
O=C1C(=Cc2ccccc2)N2CCC1CC2,nt,3.1,nt,nt,nt
COCCCNC(=O)c1c(NC(=O)c2ccccc2)n(Cc2ccccc2)c2nc3ccccc3nc12,i,-2.3,?,nt,nt
CC(C)CCn1c(N)c(C(=O)OCC2CCCO2)c2nc3ccccc3nc21 (stereo unspecified),i,-2.5,?,82.1*,38.2
O=C1NC(=O)C(=Cc2cc([N+](=O)[O-])ccc2N2CCCCC2)C(=O)N1,i,59.0*,?,-5.6,nt
Cc1ccc(N2C(=O)NC(=O)C3(Cc4ccccc4N4CCCC43)C2=O)cc1 (stereo unspecified),i,0.4,19.8*,-3.8,1.9
CC(C)CCOC(=O)c1c(N)n(CC2CCCO2)c2nc3ccccc3nc12 (stereo unspecified),i,-14.1,11.2,64.8*,22.2
CCCCOC(=O)c1ccccc1N,nt,-5.0,nt,nt,nt
O=C1NC(=O)C2(Cc3ccccc3N3CCCC32)C(=O)N1c1ccc(Cl)cc1 (stereo unspecified),i,-1.3,nt,8.3,7.0
O=c1cccc2n1C[C@H]1C[C@@H]2CN2CCCC[C@@H]12,i,-7.2,-0.1,-0.5,1.0
SMILES,Rce1 inh,Vif inh,RanGTP-Imp inh,Runt-SMMHC FRET,Runt-CBFb FRET
COc1ccc2c3c([nH]c2c1)C(C)=NCC3,+,-3.6,61.7*,72.6*,4.5
Nc1c(C(=O)NCCCc2ccccc2)c2nc3ccccc3nc2n1Cc1cccs1,i,-3.4,66.4*,25.2,4.8
CCCCn1c(N)c(C(=O)NCc2cccs2)c2nc3ccccc3nc21,i,2.7,68.2*,76.5*,nt
c1cc2c(cc1[C@H]1OC[C@H]3[C@@H]1CO[C@H]3c1ccc3c(c1)OCO3)OCO2,nt,5.0,nt,nt,nt
COc1ccc(-n2nnnc2C(c2ccccc2OC(F)(F)F)N2CCC3(CC2)C(=O)NCN3c2ccccc2)cc1 (stereo unspecified),nt,-6.1,nt,nt,nt
CN(C)c1ccc(/C=C2/C(=N\O)C3CCN2CC3)cc1,i,-7.6,56.9*,28.7,1.2
CCCCn1c(NC(=O)c2ccco2)c(C(=O)OCC)c2nc3ccccc3nc21,i,-1.7,71.1*,60.4*,18.4
O=C(Nc1ccc(C(=O)O)cc1)Oc1ccc(N(CCCl)CCCl)cc1,nt,0.9,nt,nt,nt
CCCCn1c(NS(=O)(=O)c2ccc(C)cc2)c(C(=O)OCC)c2nc3ccccc3nc21,i,5.8,75.3*,58.5*,9.6
CCCCCn1c(=O)c(C(=O)Nc2nc3ccccc3[nH]2)c(O)c2ccccc21,i,1.4,1.7,-0.8,1.4
COCCCn1c(N)c(C(=O)NCCC(C)C)c2nc3ccccc3nc21,i,-14.6,102.9*,88.3,17.0
C=C1C(=O)O[C@@H]2C[C@@H](C)[C@@H]3C=CC(=O)[C@@]3(C)[C@@H](O)[C@H]12,i,54.3*,0.0,0.9,2.9
O=C1NC(=O)C(=Cc2ccc(N3CCN(C(=O)c4ccccc4)CC3)c([N+](=O)[O-])c2)C(=O)N1,i,8.0,3.9,10.8,14.9
Cc1cccc(N=C2c3cc([N+](=O)[O-])ccc3-c3c2cc([N+](=O)[O-])cc3[N+](=O)[O-])c1,nt,2.6,nt,nt,nt
CCCCCn1c(N)c(C(=O)NCc2cccs2)c2nc3ccccc3nc21,i,nt,55.7*,18.8,3.1
O=C(NCC1=C(c2ccc3ccccc3c2)C[C@@H]2CC[C@H]1N2Cc1ccco1)c1nccs1,nt,-0.8,nt,nt,nt
CC(Cc1ccc(O)cc1)NCC(O)c1cc(O)cc(O)c1 (stereo unspecified),i,89.7*,17.4*,6.8,13.3
CCCCOCCCn1c(N)c(C(=O)OCCOC)c2nc3ccccc3nc21,i,-15.1,?,103.4*,44.4
CC12CCC(=O)C=C1CC(N1CC1)C1C2CCC2(C)C(O)CCC12 (stereo unspecified),nt,4.5,nt,nt,nt
CCOCCCn1c(N)c(C(=O)Nc2sc3c(c2C(=O)OC)CCCC3)c2nc3ccccc3nc21,i,10.1,2.8,136.7*,40.6
COc1ccc(CC2NCC(O)C2OC(C)=O)cc1 (stereo unspecified),nt,-27.8,nt,nt,nt
C[C@H]1CN([C@@H](C)CO)C(=O)CCCn2nncc2CO[C@@H]1CN(C)C(=O)Oc1ccccc1,nt,15.7,nt,nt,nt
